Shown are actives, neighbours in structure and some others; about 5.8% of the full set was active somewhere.
14-3-3 Bad PPI – disrupts binding of bovine 14-3-3 zeta to phospho-Bad peptide | inhibition, % at 21.7 µM | TR-FRET 14-3-3zeta/Dy647-pBad peptide displacement, 1 h | hit rate 0.71% among 220,000 | P63103;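 active = inhibition above about 70%, limit read from the data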;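 note: 0% = full 14-3-3 plus peptide FRET controls and 100% = background without 14-3-3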
WT yeast gro inh – growth inhibition of WT yeast, mitochondrial fusion screen. mitochondrial fusion phenotypic screen, WT strain. inhibition, % at 10 µM. hit rate 2.1% among 190,000. AID 1362; in the data active = inhibition above about 58%; tested in S. cerevisiae
p47phox inh – blocks human p47phox regulatory protein of NADPH oxidases; P14598; p47phox/p22phox peptide binding, fluorescence polarization, 2 h; inhibition, % at 24.7 µM; hit rate 0.53% among 220,000; AID 1274;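 active = inhibition above about 30%, limit read from the data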;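 note: 0% = p47phox with labelled peptide and 100% = labelled peptide alone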
ROMK mod – modulates human ROMK potassium channel activity. B-score at 10 µM. P48048. Tet-inducible ROMK, thallium flux fluorescence; actives lie on both sides. hit rate 2% among 130,000. AID 1918;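 active = signal ratio slope over the read window, or its plate-corrected B-score, at least 3 SD from the plate mean, either direction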;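 note: B-score of the F/F0 ratio slope over 7 to 12 s after thallium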
Target sequence (P48048 whole entry, looked up): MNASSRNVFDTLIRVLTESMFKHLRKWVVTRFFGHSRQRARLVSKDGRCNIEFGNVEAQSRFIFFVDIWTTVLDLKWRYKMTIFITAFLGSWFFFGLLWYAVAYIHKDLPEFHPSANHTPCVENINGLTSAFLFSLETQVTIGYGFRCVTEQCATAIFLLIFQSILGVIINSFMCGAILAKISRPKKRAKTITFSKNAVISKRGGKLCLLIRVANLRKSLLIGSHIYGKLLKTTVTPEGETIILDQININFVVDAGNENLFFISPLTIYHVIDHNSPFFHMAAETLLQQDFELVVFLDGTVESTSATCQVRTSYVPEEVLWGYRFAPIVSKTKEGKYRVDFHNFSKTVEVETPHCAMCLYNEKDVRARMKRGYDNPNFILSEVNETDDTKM
RBBP9 inhibitor – human RBBP9 hydrolase inhibition; inhibition, % at 7.94 µM; hit rate 0.2% among 220,000; recombinant RBBP9, FP-Rh probe fluorescence polarization; AID 1515;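 active = inhibition above the campaign mean of all tested compounds plus 3 SD, cut at about 14% in these data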;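 note: plate controls were DMSO wells with RBBP9 for no effect and wells lacking RBBP9 protein for full effect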
Target sequence (O75884 whole entry, looked up): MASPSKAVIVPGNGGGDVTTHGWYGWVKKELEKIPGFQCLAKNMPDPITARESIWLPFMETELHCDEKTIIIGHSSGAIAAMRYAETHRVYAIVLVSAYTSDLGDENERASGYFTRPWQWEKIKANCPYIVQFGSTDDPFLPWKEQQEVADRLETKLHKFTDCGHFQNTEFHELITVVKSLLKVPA
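Assay system: recombinant human RBBP9; Reagent: Serine-hydrolase probe FP-Rh, 375 nM pre-mixing; Doses: 7.94 µM single dose, 0.794% DMSO; Incubation: 30 min then 45 min, 25 °C; Detection: fluorescence polarization (mP), excitation 525 nm, emission 598 nm; Evaluation: percent inhibition from mP, scaled between DMSO and no-protein wells.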
KCC2 mod – modulators of human KCC2 chloride dependent transport | Q9H2X9 | KCC2 cells, thallium flux FluoZin-2 fluorescence | B-score of Tl+ flux slope (higher = more flux/activation; lower = inhibition) at 10 µM | hit rate 2.2% among 190,000 | AID 1456;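 active = thallium flux slope and its plate-corrected score both differing from the plate sample mean at a set confidence after two filtering rounds, in either direction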;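 note: slope of fluorescence scaled to starting intensity during 10 to 20 s after thallium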
KCC2 sec1 – confirmation of human KCC2 transport modulators; shares compounds with KCC2 mod; HEK293-KCC2, thallium flux, FluoZin2 fluorescence; hits give high values; normalised thallium flux (F/F0 slope) at 10 µM; hit rate 15% among 3,700;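 active = thallium flux slope above the same plate's solvent-only control mean plus 3 SD; inconclusive = the two replicate wells disagree; inactive = no significant difference from solvent-only control wells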
KCC2 bumet counter – thallium flux despite bumetanide block in KCC2 cells, secondary assay 3. shares compounds with KCC2 mod. HEK293-KCC2 + bumetanide/ouabain, thallium flux FluoZin2; hits give high values. normalized thallium flux at 10 µM. hit rate 49% among 3,700. AID 1714;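 active = thallium entry rate above the same plate's blocked-transporter control wells by more than 3 SD; inconclusive = the two repeat wells disagree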;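 note: raw slope of fluorescence over initial fluorescence between 10 and 20 s after thallium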
KCC2 secondary2 – KCC2 (human) modulation, second secondary assay | shares compounds with KCC2 mod | HEK293-KCC2, thallium flux FluoZin2 fluorescence; actives lie on both sides; F/F0 rise rate, 10–20 s post-thallium | normalized thallium flux at 10 µM | hit rate 23% among 3,700 | AID 1715;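 active = thallium flux slope more than 3 SD above or below the plate's solvent-only control mean, mostly below; inconclusive = the two repeat wells disagreed; inactive = no significant shift from solvent-only controls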;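 note: raw slope with 0.1% DMSO as baseline and bumetanide as block control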
HEK counter1 – acts in parental HEK cells, KCC2 counter-screen | shares compounds with KCC2 mod | HEK293 parental cells, thallium flux FluoZin2, ouabain; baseline-ratio fluorescence slope, 10–20 s after thallium | thallium flux rate (normalised fluorescence) at 10 µM | hit rate 46% among 3,700 | AID 1716;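 active = thallium flux rate significantly above the same plate's solvent-only control wells, beyond their mean plus 3 SD; inconclusive = the two replicate wells gave conflicting results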
KCC2 ouabain – modulates human KCC2 on retest with ouabain; shares compounds with KCC2 mod; HEK293-KCC2, thallium flux FluoZin2 fluorescence; bidirectional: low = inhibitor, high = activator; hit rate 48% among 3,700; raw Tl+ flux slope (below DMSO = inhibition, above = activation) at 10 µM;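 active = thallium flux slope beyond 3 SD from same-plate DMSO control mean in most replicates, usually higher, sometimes lower; inconclusive = repeat tests gave conflicting results; inactive = no significant difference from controls in most replicates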;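 note: slope of initial-normalized fluorescence between seconds 10 and 20 after thallium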
HEK293 Tl flux2 – counter-screen for KCC2 modulators: effect in parental HEK293 cells. shares compounds with KCC2 mod. thallium flux FluoZin-2 fluorescence slope. AID 1718. hit rate 33% among 3,700. thallium flux slope at 10 µM;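 active = thallium flux slope above the same plate's solvent-control mean plus 3 SD in both duplicate wells; inconclusive = duplicate wells that disagreed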;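 note: run without ouabain in cells lacking the KCC2 cotransporter; slope of fluorescence scaled to its starting value between 10 and 20 s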
Starred values were filed as active, the others as inactive; ? = inconclusive; · = not tested or not shown.

SMILES	14-3-3 Bad PPI	WT yeast gro inh	p47phox inh	ROMK mod	RBBP9 inhibitor	KCC2 mod	KCC2 sec1	KCC2 bumet counter	KCC2 secondary2	HEK counter1	KCC2 ouabain	HEK293 Tl flux2
S=P(NC1CCCCC1)(N1CC1)N1CC1	2	·	3	0.039	-16	-0.09	·	·	·	·	·	·
O=C1C2CCCN2C(c2cccnc2)N1c1nccs1 (stereo not given)	9	-10	-4	·	-6	3.2*	0.016	?	0.028	0.0075	0.016	0.0099
CCc1cc(=O)[nH]c(SCCCF)n1	-5	2	-4	0.25	1	0.74	·	·	·	·	·	·
CCC(CO)NC(=O)C1C=C2c3cccc4[nH]cc(c34)CC2N(C)C1 (stereo not given)	-2	·	9	·	-3	0.12	·	·	·	·	·	·
COc1cccc(-n2c(-c3ccoc3)nc3ccccc3c2=O)c1	-8	-11	-3	-1.6	-7	·	0.0066	0.0041	0.031	0.0072	0.018	0.0098
CCN1CCN(Cc2cc(Br)ccc2O)CC1	41	-41	-187	-0.16	0	·	·	·	·	·	·	·
CNc1ccc2oc(C[C@H]3O[C@@]4(CC[C@H]3C)O[C@H]([C@H](C)C(=O)c3ccc[nH]3)[C@H](C)C[C@H]4C)nc2c1C(=O)O	-12	·	6	·	·	7.4*	0.0066	0.0092*	0.035	?	?	0.011
CCN(CC)CCCN=Cc1c(O)n(CCc2ccc(OC)c(OC)c2)c(=O)[nH]c1=O	-10	-14	-5	·	0	-6.2*	0.01	0.0067	0.033	?	0.024	?
O=C(COc1ccc(Cl)cc1Cl)N1CCN(C/C=C/c2ccccc2)CC1	8	-9	-18	-1.4	-5	-6.8*	0.0077	0.0057	0.034	0.0072	0.02	0.011
O=c1[nH]c(O)c(N=Nc2cc([N+](=O)[O-])ccc2O)c(=O)[nH]1	-20	40	-49	·	-15	·	0.0072	?	0.032	0.008	0.019	0.012
O=c1[nH]c(=S)n(Cc2ccco2)c(O)c1C=NCc1cccs1	-8	15	-20	-1.2	-7	-3.2*	0.0095	0.0066	?	0.008	0.02*	0.011
OCc1cnc[nH]1	8	-4	-5	·	3	1.2	·	·	·	·	·	·
CCCC(=O)OCC[N+](C)(C)C	-4	-7	-7	·	-9	4.9*	?	0.008	0.029	0.0072	0.022	0.0098
O=c1[nH]c(=O)n(Cc2ccc(F)cc2)c(O)c1C=NCc1cccnc1	8	-5	-55	·	1	4.4*	0.0095	0.0056	0.033	0.0044	0.019	0.011
COc1cc(C(=S)N2CCOCC2)cc(OC)c1OC(=O)Cc1ccccc1	-6	-1	-3	-0.39	1	-5.4*	?	0.006*	0.021*	0.0076	0.013	0.0097
COc1ccc(C2c3c(nc(C)[nH]c3=O)Oc3c2c(=O)oc2ccccc32)cc1 (stereo not given)	3	·	-11	0.69	-8	-0.68	·	·	·	·	·	·
CNC(=O)Oc1ccc(N(C)C)cc1C(C)C	0	·	5	-0.3	3	0.44	·	·	·	·	·	·
c1ccc(CNc2c3c(nc4ccccc24)CCC3)cc1	4	·	-8	·	-2	-1.9	·	·	·	·	·	·
NNC(=O)c1ccc(Cl)cc1	-5	8	-13	-0.31	-9	4.3*	0.0086	0.0047	0.031	0.0069	0.02	0.01
CCC(C)n1c(O)c(C=Nc2cccc(C(F)(F)F)c2)c(=O)[nH]c1=S (stereo not given)	-9	16	-29	0.0051	-9	0.77	0.0062	0.018*	0.03	0.019*	0.025*	0.015*
CNc1cc(Cl)c2nonc2c1[N+](=O)[O-]	-6	54	11	-2.2	2	-4.6*	0.0073	0.007*	?	0.007	0.017	0.01
Cn1cc(C(=O)Cc2ccccc2)c2ccccc21	2	-10	-4	·	-6	0.71	·	·	·	·	·	·
O=C(O)c1sc2cc(Cl)ccc2c1Cl	-5	·	-9	·	1	-2.3	·	·	·	·	·	·
S=C1Nc2ccccc2Sc2ccccc21	-5	15	-17	-0.52	-10	48*	0.019*	0.075*	0.03	0.054*	0.053*	0.013*
CC(C)c1oc(=O)cc2c1[C@@H](O)[C@H]1OC(=O)[C@@]3(C)C[C@@H](O)[C@@H](O)[C@@]2(C)C13 (stereo not given in full)	1	-6	-8	0.31	-1	5.5*	0.0096	0.0068	0.029	?	0.021	0.01
SMILES	14-3-3 Bad PPI	WT yeast gro inh	p47phox inh	ROMK mod	RBBP9 inhibitor	KCC2 mod	KCC2 sec1	KCC2 bumet counter	KCC2 secondary2	HEK counter1	KCC2 ouabain	HEK293 Tl flux2
CCc1ccccc1NC(=O)CNCc1ccccc1	-2	0	2	-0.95	-5	-0.48	·	·	·	·	·	·
CCCCn1c(O)c(/C=C/C=Nc2ccccc2)c(=O)[nH]c1=O	4	3	-17	·	5	-4.7*	0.0026*	-0.0018*	0.025*	0.0019*	0.0084*	0.007*
COc1ccc(-n2c(=O)[nH]c3ccccc3c2=O)cc1	-6	18	-6	·	-2	0.9	0.0096	0.0063	0.031	0.0084	0.019	0.01
COc1ccc(Nc2ncc(C(=O)N3CCC4(CC3)OCCO4)c3ccccc23)cc1	6	1	3	-0.29	-4	-0.016	·	·	·	·	·	·
C=CCn1c(O)c(C(C)=NCCCN(C)C)c(=O)[nH]c1=O	6	·	-4	1.3	-7	-0.55	·	·	·	·	·	·
Fc1cccc(C2NCCc3[nH]cnc32)c1 (stereo not given)	2	21	-12	·	-8	0.31	·	·	·	·	·	·
CC(C)c1ccc(N=Cc2c(O)n(C3CC3)c(=S)[nH]c2=O)cc1	6	·	-9	·	-9	2.9	·	·	·	·	·	·

Compound activity deposited in PubChem by several laboratories.
